# Measured values: ChEMBL document CHEMBL1134783, “N-Arylsulfonylindole derivatives as serotonin 5-HT(6) receptor ligands” (J Med Chem, 2001)
# Tests used:
# [1] = biological target: T1, 5-hydroxytryptamine receptor 6 (Homo sapiens, UniProt P50406); test: Binding affinity as displacement of [3H]5-HT binding to 5-hydroxytryptamine 6 receptor in HeLa cells.; assay type: cell-based
# How it was run: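 Human 5-HT6 stably expressed in HeLa cells; washed membranes in 50 mM Tris, 0.03% ascorbic acid, pH 7.6. Nonspecific binding defined with 10 µM 5-HT. Filtration and scintillation counting; one-site fit gave IC50, converted to Ki by Cheng-Prusoff. Geometric mean of ≥3 experiments, each in duplicate.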
# [2] = biological target: D(3) dopamine receptor (Homo sapiens, UniProt P35462); test: Binding affinity against dopamine receptor D3 in HEK 293 cells using [3H]spiperone radioligand; assay type: cell-based, HEK293
# Chain of D(3) dopamine receptor (P35462 whole entry): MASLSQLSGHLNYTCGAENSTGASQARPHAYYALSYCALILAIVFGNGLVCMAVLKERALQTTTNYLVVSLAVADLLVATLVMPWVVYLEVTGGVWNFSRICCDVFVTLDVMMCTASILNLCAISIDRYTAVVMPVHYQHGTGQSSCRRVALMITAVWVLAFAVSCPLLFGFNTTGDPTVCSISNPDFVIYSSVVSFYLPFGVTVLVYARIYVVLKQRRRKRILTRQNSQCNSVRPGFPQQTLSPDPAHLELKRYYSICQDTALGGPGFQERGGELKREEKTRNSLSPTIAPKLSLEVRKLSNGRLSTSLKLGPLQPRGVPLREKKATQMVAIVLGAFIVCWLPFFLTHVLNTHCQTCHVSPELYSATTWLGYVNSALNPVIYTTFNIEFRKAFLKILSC
# [3] = biological target: D(2) dopamine receptor (Homo sapiens, UniProt P14416); test: Binding affinity against dopamine receptor D2 using [3H]spiperone radioligand in CHO cells; assay type: cell-based
# Chain of D(2) dopamine receptor (P14416 whole entry): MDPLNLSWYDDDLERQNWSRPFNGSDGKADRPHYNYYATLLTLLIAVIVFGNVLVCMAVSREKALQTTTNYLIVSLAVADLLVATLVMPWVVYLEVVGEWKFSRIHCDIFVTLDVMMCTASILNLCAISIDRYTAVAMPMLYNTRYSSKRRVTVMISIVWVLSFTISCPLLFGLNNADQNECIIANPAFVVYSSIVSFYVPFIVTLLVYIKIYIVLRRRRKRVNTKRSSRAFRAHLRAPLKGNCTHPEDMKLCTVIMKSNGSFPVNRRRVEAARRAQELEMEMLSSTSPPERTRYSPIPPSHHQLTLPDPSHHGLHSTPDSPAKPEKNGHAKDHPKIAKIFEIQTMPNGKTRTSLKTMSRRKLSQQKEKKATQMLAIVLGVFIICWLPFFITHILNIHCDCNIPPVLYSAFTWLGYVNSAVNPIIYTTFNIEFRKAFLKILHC
# [4] = biological target: 5-hydroxytryptamine receptor 2A (Rattus norvegicus, UniProt P14842); test: Binding affinity for 5-hydroxytryptamine 2 receptor of rat cortical membrane using [3H]DOB radioligand
# Chain of 5-hydroxytryptamine receptor 2A (P14842 whole entry): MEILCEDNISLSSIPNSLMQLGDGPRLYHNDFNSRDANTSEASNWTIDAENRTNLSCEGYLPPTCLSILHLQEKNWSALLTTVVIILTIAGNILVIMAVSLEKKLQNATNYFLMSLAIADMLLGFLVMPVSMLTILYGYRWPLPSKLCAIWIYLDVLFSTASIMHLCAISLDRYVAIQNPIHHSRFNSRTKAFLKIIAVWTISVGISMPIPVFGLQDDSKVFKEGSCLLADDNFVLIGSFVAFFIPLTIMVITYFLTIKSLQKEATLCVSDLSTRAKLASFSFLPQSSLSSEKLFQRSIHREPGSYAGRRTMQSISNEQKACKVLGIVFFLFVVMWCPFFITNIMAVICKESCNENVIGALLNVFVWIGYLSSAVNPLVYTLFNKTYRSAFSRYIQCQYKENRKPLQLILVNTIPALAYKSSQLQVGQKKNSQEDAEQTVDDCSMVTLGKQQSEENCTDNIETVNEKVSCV
# [5] = biological target: 5-hydroxytryptamine receptor 7 (Homo sapiens, UniProt P34969); test: Binding affinity for 5-hydroxytryptamine 7 receptor human cloned receptors in CHO cells using [3H]5-HT; assay type: cell-based
# Chain of 5-hydroxytryptamine receptor 7 (P34969 whole entry): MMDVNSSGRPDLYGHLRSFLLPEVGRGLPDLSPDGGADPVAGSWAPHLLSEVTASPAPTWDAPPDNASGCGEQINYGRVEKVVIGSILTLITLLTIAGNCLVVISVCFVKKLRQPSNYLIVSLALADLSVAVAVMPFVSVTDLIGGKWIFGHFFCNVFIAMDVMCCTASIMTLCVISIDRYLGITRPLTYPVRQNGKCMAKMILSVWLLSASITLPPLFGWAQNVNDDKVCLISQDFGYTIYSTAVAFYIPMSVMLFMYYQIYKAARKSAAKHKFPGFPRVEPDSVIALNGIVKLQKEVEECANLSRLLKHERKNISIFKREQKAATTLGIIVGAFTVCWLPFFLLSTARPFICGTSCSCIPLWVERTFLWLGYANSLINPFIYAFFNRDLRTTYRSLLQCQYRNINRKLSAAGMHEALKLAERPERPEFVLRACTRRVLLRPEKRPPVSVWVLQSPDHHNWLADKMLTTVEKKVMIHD
# [6] = biological target: 5-hydroxytryptamine receptor 1B (Homo sapiens, UniProt P28222); test: Binding affinity against 5-hydroxytryptamine 1B receptor in CHO cells using [3H]5-HT as radioligand; assay type: cell-based
# Chain of 5-hydroxytryptamine receptor 1B (P28222 whole entry): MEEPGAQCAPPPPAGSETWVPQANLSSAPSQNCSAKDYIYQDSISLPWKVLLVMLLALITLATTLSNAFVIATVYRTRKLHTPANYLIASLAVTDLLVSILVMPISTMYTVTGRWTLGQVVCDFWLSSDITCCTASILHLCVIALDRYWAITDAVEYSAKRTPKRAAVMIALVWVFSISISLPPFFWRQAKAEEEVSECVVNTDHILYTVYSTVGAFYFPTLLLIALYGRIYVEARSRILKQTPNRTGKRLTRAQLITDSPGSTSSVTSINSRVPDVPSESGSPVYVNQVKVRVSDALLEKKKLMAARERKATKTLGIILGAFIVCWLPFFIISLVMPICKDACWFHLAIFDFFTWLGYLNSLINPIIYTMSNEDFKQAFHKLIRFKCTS
# [7] = biological target: T2, 5-hydroxytryptamine receptor 1F (Homo sapiens, UniProt P30939); test: Binding affinity against 5-hydroxytryptamine 1F receptor in CHO cells using [3H]5-HT radioligand; assay type: cell-based
# T2 sequence (P30939 whole entry): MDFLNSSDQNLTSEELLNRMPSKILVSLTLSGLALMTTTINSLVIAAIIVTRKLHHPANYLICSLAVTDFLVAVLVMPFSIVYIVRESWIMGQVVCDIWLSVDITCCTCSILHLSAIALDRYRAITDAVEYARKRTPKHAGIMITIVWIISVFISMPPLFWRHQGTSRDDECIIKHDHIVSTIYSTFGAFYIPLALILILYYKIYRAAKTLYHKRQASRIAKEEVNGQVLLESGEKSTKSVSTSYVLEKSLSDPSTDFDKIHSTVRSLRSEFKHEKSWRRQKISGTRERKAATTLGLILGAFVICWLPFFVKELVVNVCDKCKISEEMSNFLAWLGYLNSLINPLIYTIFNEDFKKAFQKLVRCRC
# [8] = biological target: 5-hydroxytryptamine receptor 1D (Homo sapiens, UniProt P28221); test: Binding affinity against 5-hydroxytryptamine 1D receptor in CHO cells using [3H]5-HT as radioligand; assay type: cell-based
# Chain of 5-hydroxytryptamine receptor 1D (P28221 whole entry): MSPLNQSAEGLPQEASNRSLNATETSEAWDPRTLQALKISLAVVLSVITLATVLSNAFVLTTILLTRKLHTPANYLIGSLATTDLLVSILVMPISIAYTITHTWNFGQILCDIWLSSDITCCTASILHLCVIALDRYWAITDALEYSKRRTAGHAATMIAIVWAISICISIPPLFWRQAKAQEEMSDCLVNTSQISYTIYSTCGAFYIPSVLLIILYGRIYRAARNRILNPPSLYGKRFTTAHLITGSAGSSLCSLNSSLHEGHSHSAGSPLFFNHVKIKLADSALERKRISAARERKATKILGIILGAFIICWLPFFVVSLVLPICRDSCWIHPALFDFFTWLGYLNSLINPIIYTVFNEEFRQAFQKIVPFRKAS
# [9] = biological target: 5-hydroxytryptamine receptor 5A (Rattus norvegicus, UniProt P35364); test: Binding affinity against 5-hydroxytryptamine 5A receptor in HEK 293 cells was determined using [3H]LSD as radioligand; assay type: cell-based, HEK293
# Chain of 5-hydroxytryptamine receptor 5A (P35364 whole entry): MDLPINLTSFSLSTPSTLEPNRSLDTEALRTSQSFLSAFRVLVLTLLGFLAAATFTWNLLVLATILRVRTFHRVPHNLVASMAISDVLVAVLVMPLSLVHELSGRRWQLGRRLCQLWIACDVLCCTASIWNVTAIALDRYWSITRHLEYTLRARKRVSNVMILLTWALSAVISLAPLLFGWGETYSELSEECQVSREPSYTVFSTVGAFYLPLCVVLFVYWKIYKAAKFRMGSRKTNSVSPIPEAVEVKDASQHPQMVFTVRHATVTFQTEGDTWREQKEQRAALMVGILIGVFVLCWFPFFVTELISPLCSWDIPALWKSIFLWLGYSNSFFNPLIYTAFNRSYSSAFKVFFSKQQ
# [10] = biological target: T3, D(4) dopamine receptor (Homo sapiens, UniProt P21917); test: Binding affinity against dopamine receptor D4 cloned in HEK 293 cells using [3H]spiperone radioligand; assay type: cell-based, HEK293
# T3 sequence (P21917 whole entry): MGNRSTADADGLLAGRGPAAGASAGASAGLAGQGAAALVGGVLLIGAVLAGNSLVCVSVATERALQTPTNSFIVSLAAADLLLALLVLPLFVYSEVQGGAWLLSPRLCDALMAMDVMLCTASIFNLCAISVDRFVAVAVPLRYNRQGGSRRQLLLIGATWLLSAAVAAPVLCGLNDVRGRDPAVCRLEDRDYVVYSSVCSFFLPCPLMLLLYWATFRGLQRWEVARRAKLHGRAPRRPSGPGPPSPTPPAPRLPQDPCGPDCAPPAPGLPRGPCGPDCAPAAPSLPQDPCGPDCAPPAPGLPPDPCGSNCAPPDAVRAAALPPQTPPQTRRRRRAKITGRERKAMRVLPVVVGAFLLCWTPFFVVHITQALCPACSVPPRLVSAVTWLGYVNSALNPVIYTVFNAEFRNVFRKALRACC
# [11] = biological target: T4, 5-hydroxytryptamine receptor 1A (Homo sapiens, UniProt P08908); test: Binding affinity against 5-hydroxytryptamine 1A receptor in HeLa cells was determined using [3H]5-HT; assay type: cell-based
# T4 sequence (P08908 whole entry): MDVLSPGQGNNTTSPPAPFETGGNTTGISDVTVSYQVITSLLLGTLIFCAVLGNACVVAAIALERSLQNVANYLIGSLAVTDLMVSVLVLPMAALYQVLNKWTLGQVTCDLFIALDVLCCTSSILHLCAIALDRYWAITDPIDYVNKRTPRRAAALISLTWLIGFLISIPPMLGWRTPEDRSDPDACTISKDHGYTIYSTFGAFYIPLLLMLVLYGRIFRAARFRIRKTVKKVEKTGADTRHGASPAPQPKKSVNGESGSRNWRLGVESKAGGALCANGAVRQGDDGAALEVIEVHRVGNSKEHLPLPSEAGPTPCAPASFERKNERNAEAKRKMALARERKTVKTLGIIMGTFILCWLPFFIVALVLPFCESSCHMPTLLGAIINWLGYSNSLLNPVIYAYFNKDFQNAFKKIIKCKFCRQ
# [12] = biological target: T2, 5-hydroxytryptamine receptor 1F; test: Binding affinity against 5-hydroxytryptamine 1F receptor in CHO using [3H]5-HT radioligand
# [13] = biological target: T1, 5-hydroxytryptamine receptor 6; test: Binding affinity as displacement of [3H]5-HT binding to 5-hydroxytryptamine 6 receptor in HeLa cells; assay type: cell-based
# How it was run: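 Membranes from HeLa cells stably expressing cloned human 5-HT6 receptor, in 50 mM Tris with 0.03% ascorbic acid, pH 7.6. […] Nonspecific binding defined by 10 µM 5-HT. Filtration, then scintillation counting. One-site fit gave IC50, converted to Ki by Cheng-Prusoff. Geometric mean of ≥3 independent duplicate runs.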
# T1 sequence (P50406 whole entry): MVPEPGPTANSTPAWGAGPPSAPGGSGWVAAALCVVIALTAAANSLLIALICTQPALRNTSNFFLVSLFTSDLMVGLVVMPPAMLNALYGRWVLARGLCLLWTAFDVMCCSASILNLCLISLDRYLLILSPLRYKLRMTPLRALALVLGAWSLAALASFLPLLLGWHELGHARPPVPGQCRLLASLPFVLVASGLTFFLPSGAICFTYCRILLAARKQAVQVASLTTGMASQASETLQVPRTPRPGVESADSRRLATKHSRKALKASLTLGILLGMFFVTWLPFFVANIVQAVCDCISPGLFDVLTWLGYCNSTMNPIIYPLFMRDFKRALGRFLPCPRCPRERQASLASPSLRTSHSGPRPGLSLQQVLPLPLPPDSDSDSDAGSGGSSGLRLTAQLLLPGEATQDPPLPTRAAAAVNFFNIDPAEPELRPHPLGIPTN
smiles,measurement,setting,value
COc1ccc2[nH]c(C)c(CCN(C)C)c2c1,Ki,[1],89 nM
COc1ccc2c(c1)c(CCN(C)C)cn2S(=O)(=O)c1ccc(Cl)cc1,Ki,[1],17 nM
CN(C)CCc1cn(S(=O)(=O)c2ccccc2)c2ccc(C#N)cc12,Ki,[1],33 nM
COc1ccc2c(c1)c(CCN(C)C)cn2S(=O)(=O)c1ccccc1,Ki,[2],80 nM
same,Ki,[3],210 nM
same,Ki,[4],65 nM
same,Ki,[5],1900 nM
same,Ki,[6],2200 nM
same,Ki,[7],2500 nM
same,Ki,[8],720 nM
same,Ki,[9],> 5000 nM
same,Ki,[10],> 3200 nM
COc1ccc2c(c1)c(CCN(C)C)cn2S(=O)(=O)c1ccccc1Cl,Ki,[1],11 nM
CN(C)CCc1cn(C(=O)c2ccccc2)c2ccc(O)cc12,Ki,[2],> 3500 nM
same,Ki,[11],620 nM
same,Ki,[3],> 2200 nM
same,Ki,[12],29 nM
same,Ki,[4],200 nM
same,Ki,[1],54 nM
same,Ki,[5],1600 nM
same,Ki,[6],420 nM
same,Ki,[8],180 nM
same,Ki,[9],4500 nM
same,Ki,[10],> 3900 nM
COc1ccc2c(c1)c(CCN1CCOCC1)cn2S(=O)(=O)c1ccccc1,Ki,[1],1700 nM
COc1ccc2c(c1)c(CCN(C)C)cn2S(=O)(=O)c1ccc2ccccc2c1,Ki,[1],9.8 nM
CN(C)CCc1cn(S(=O)(=O)c2ccccc2)c2ccc(OCc3ccccc3)cc12,Ki,[1],320 nM
COc1ccc(S(=O)(=O)n2cc(CCN(C)C)c3cc(OC)ccc32)cc1,Ki,[1],26 nM
COc1ccc2c(c1)c(CCN(C)C)cn2S(=O)(=O)c1cccc(Cl)c1,Ki,[1],7.9 nM
CCOC(=O)c1[nH]c2ccccc2c1CCN(C)C,Ki,[2],110 nM
same,Ki,[11],1800 nM
same,Ki,[3],59 nM
same,Ki,[4],130 nM
same,Ki,[1],20 nM
same,Ki,[5],510 nM
same,Ki,[6],910 nM
same,Ki,[7],2000 nM
same,Ki,[8],330 nM
same,Ki,[10],1600 nM
NCCc1cccc2c1ccn2S(=O)(=O)c1ccccc1,Ki,[2],940 nM
same,Ki,[11],140 nM
same,Ki,[3],> 1700 nM
same,Ki,[4],4.8 nM
same,Ki,[1],2.4 nM
same,Ki,[5],29 nM
same,Ki,[6],6.5 nM
same,Ki,[7],47 nM
same,Ki,[8],4.5 nM
same,Ki,[9],1200 nM
same,Ki,[10],> 3200 nM
COc1ccc2c(c1)c(CCN)cn2S(=O)(=O)c1ccccc1,Ki,[1],40 nM
CN(C)CCc1cn(S(C)(=O)=O)c2ccccc12,Ki,[1],620 nM
Cc1ccc(S(=O)(=O)n2cc3c4c(cccc42)[C@H](O)[C@@H](N(C)C)C3)cc1,Ki,[2],3700 nM
same,Ki,[11],> 5600 nM
same,Ki,[3],> 1700 nM
same,Ki,[4],320 nM
same,Ki,[1],7.2 nM
same,Ki,[5],> 5800 nM
same,Ki,[6],3100 nM
same,Ki,[8],3900 nM
same,Ki,[9],> 6400 nM
same,Ki,[10],> 3200 nM
CO[C@H]1c2cccc3c2c(cn3S(=O)(=O)c2ccc(C)cc2)C[C@@H]1N(C)C,Ki,[1],130 nM
COc1ccc2c(c1)c(CCN(C)C)cn2S(=O)(=O)c1cccs1,Ki,[1],8.3 nM
COc1ccc2c(c1)c(CCN(C)C)c(C)n2S(=O)(=O)c1ccccc1,Ki,[1],12 nM
CN(C)CCc1cccc2c1ccn2S(=O)(=O)c1ccccc1,Ki,[2],300 nM
same,Ki,[11],170 nM
same,Ki,[3],1600 nM
same,Ki,[4],18 nM
same,Ki,[1],1.5 nM
same,Ki,[5],460 nM
same,Ki,[6],11 nM
same,Ki,[7],3.9 nM
same,Ki,[8],9.3 nM
same,Ki,[9],3400 nM
same,Ki,[10],> 3200 nM
CN(C)CCCc1cccc2c1ccn2S(=O)(=O)c1ccccc1,Ki,[13],7.9 nM
CN(C)CCc1cccc2c1cc(C(=O)c1ccccc1)n2S(=O)(=O)c1ccccc1,Ki,[2],66 nM
same,Ki,[11],480 nM
same,Ki,[3],750 nM
same,Ki,[4],6.6 nM
same,Ki,[1],3 nM
same,Ki,[5],1300 nM
same,Ki,[6],190 nM
same,Ki,[7],570 nM
same,Ki,[8],98 nM
same,Ki,[9],1600 nM
same,Ki,[10],> 3200 nM
COc1ccc2c(c1)c(CCN(C)C)cn2S(=O)(=O)c1ccc(C)cc1,Ki,[1],45 nM
CN(C)CCc1cn(S(=O)(=O)c2ccccc2)c2ccc(O)cc12,Ki,[1],19 nM
CN(C)CCc1cn(S(=O)(=O)c2ccccc2)c2ccccc12,Ki,[2],23 nM
same,Ki,[11],520 nM
same,Ki,[3],62 nM
same,Ki,[4],84 nM
same,Ki,[1],2.9 nM
same,Ki,[5],3700 nM
same,Ki,[6],2300 nM
same,Ki,[7],770 nM
same,Ki,[8],510 nM
same,Ki,[9],4000 nM
same,Ki,[10],> 3200 nM
CN(C)CCc1cn(C(=O)OC(C)(C)C)c2ccc(O)cc12,Ki,[1],370 nM
COc1cccc(Cc2noc(-c3[nH]c4ccccc4c3CCN(C)C)n2)c1,Ki,[1],1.3 nM
COc1ccc2c(c1)C(CCN(C)C)CN2S(=O)(=O)c1ccccc1 (stereo not given),Ki,[1],63 nM
CN(C)CCc1cccc2[nH]c(C(=O)c3ccccc3)cc12,Ki,[1],260 nM
